From article PMC4819696 (Febs Letters, 2016)
“Also recorded” adds a separate entry of the source. *: point of attachment. Biotin = O=C1N[C@H]2[C@H](CS[C@H]2CCCCC(=O)*)N1

Tests used:
syntenin PDZ1‐2 = assay: Clonal phage ELISA against PDZ1‐2; type: binding; settings: clonal ELISA against the baits PDZ1, PDZ2 or PDZ1‐2
Summary of the method: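 Syntenin PDZ1‑2 (107–275), PDZ1 (107–199) and PDZ2 (198–275) were expressed in E. coli ER2566 and purified by nickel affinity. Clones came from five rounds of selection of M13 gene‑8 libraries (random C‑terminal heptamers or internal dodecamers) on immobilized PDZ1‑2, with PBS/0.05% Tween 20 washes. Clones binding PDZ1‑2 but not control GST were sequenced, then each was tested by phage ELISA against immobilized PDZ1‑2, PDZ1 and PDZ2.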

full‐length syntenin = biological target: T1, full‐length syntenin (Homo sapiens, UniProt O00560); assay: Surface plasmon resonance; type: binding; settings: used as reference channel; 10 mM HEPES, 150 mM NaCl, 0.005% Tween20, pH 7.4
T1 sequence (O00560 1-298): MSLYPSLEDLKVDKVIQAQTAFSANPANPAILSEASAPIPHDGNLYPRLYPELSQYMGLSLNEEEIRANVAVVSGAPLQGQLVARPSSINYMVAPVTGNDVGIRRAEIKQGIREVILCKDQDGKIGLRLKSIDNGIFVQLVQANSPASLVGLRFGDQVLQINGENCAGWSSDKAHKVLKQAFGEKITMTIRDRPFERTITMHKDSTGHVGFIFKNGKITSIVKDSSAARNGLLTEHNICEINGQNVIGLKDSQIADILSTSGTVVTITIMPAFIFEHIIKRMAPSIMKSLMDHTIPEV

C‐terminus of nectin‐1 = type: binding; settings: bait C‐terminus of nectin‐1
Summary of the method: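 Bait was transformed into MaV203 yeast, followed by 100 μg human fetal brain cDNA library in pEXP‑AD502. About 5 × 10^5 transformants were plated on medium lacking Trp/Leu/His with 20 mM 3‑amino‑1,2,4‑triazole, 30 °C, 5 days. Positives were checked on uracil and β‑galactosidase reporters, PCR‑amplified and retested in fresh bait yeast. Multi‑product colonies were discarded. Inserts were sequenced and in‑frame GAL4AD clones kept.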

nectin‐1 = type: cell-based; settings: freshly plated MCF‐7 cells, fibronectin-coated coverslips, 5 h
[1] = biological target: T2, full-length syntenin (SPR analyte) (UniProt O00560 1-298); assay: SPR
T2 sequence (looked up): T1 sequence (O00560 1-298)

syntenin = assay: Co-immunoprecipitation of endogenous nectin-1 and syntenin in MCF‐7 cells; type: cell-based; settings: IP with nectin‐1 specific antibody, immunoblot with anti‐syntenin antibody

With SHWTIDI as the molecule, how does the “binding in clonal phage ELISA (in words)” value (syntenin PDZ1‐2) read?
The value was “both PDZ domains are necessary for binding to this peptide”.

“Biot‐RMRKKDEGSYDLGERKPSSAAYQKAPTKEFpYA‐COOH” was tested. Which “binding to syntenin by SPR (in words)” value (full‐length syntenin) did it give?
The value was “nonbinding”.

How did the “binding in clonal phage ELISA (in words)” value (syntenin PDZ1‐2) turn out when YYWAATGENVYS was run?
The value was “loss of binding in phage ELISAs”.

B1: syntenin: small adaptor protein with PDZ1-2 tandem (protein)
chain: T1 sequence (O00560 1-298)
modifications: left off: GAL4AD, end not stated, kept
How did the “Y2H preference (in words)” value (C‐terminus of nectin‐1) turn out when B1 was run?
Its value is “preferred nectin‐1 binder; also recorded: favored ligand of the C‐terminus of nectin‐1”.

What about the “colocalization (in words)” value (nectin‐1) of the same molecule?
Its value is “colocalizes with nectin‐1 at the sites of cell–cell contacts”.

B2: N-terminal biotinylated nectin-1 C-terminal peptide (peptide)
peptide: Biotin-AENMVSQNDGSFISKKEWYV-OH
SMILES: CC[C@H](C)[C@H](NC(=O)[C@H](Cc1ccccc1)NC(=O)[C@H](CO)NC(=O)CNC(=O)[C@H](CC(=O)O)NC(=O)[C@H](CC(N)=O)NC(=O)[C@H](CCC(N)=O)NC(=O)[C@H](CO)NC(=O)[C@@H](NC(=O)[C@H](CCSC)NC(=O)[C@H](CC(N)=O)NC(=O)[C@H](CCC(=O)O)NC(=O)[C@H](C)NC(=O)CCCC[C@@H]1SC[C@@H]2NC(=O)N[C@@H]21)C(C)C)C(=O)N[C@@H](CO)C(=O)N[C@@H](CCCCN)C(=O)N[C@@H](CCCCN)C(=O)N[C@@H](CCC(=O)O)C(=O)N[C@@H](Cc1c[nH]c2ccccc12)C(=O)N[C@@H](Cc1ccc(O)cc1)C(=O)N[C@H](C(=O)O)C(C)C
Which Kd [1] does the source give for B2 here?
Its Kd is 14 µM.

B3: nectin‐1: cell adhesion protein PVRL1, also called nectin-1 (protein)
chain: QVVQVNDSMYGFIGTDVVLHCSFANPLPSVKITQVTWQKSTNGSKQNVAIYNPSMGVSVLAPYRERVEFLRPSFTDGTIRLSRLELEDEGVYICEFATFPTGNRESQLNLTVMAKPTNWIEGTQAVLRAKKGQDDKVLVATCTSANGKPPSVVSWETRLKGEAEYQEIRNPNGTVTVISRYRLVPSREAHQQSLACIVNYHMDRFKESLTLNVQYEPEVTIEGFDGNWYLQRMDVKLTCKADANPPATEYHWTTLNGSLPKGVEAQNRTLFFKGPINYSLAGTYICEATNPIGTRSGQVEVNITEFPYTPSPPEHGRRAGPVPTAIIGGVAGSILLVLIVVGGIVVALRRRRHTFKGDYSTKKHVYGNGYSKAGIPQHHPPMAQNLQYPDDSDDEKKAGPLGGSSYEEEEEEEEGGGGGERKVGGPHPKYDEDAKRPYFTVDEAEARQDGYGDRTLGYQYDPEQLDLAENMVSQNDGSFISKKEWYV
Which “co-IP of endogenous proteins (in words)” value (syntenin) does the source give for B3 here?
Its value is “confirmed an interaction between the endogenous proteins”.
